Columns and labels:
MDA-MB-468 = assay: In vitro antitumor activity against MDA-468 carcinoma cell line.; format: functional, cell-based; details: Homo sapiens
Summary of the method: (§1)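 MTT assay, 7-day format: 250–300 cells/well, adhered 24 h drug-free, then compound 1 pM–100 μM (n = 8), final DMSO <0.25%; RPMI 1640/10% FCS, 37 °C, 5% CO2. MTT added after exposure, 4 h, formazan dissolved in DMSO–glycine (4:1), absorbance 550 nm.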

MCF7 = assay: In vitro antitumor activity against MCF-7 carcinoma cell line.; format: functional, cell-based; details: Homo sapiens; summary of the method: as §1
NCI [1] = assay: In vitro antitumor activity against carcinoma cell lines by 2-day assay; format: functional, Homo sapiens
Summary of the method: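 NCI panel sulforhodamine B assay: line-specific seeding, 24 h drug-free, then five 10-fold dilutions (top 10^-4 M) for 2 days; growth inhibition from protein-stain optical density change; mean log GI50 across panel.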

NCI [2] = assay: In vitro antitumor activity against carcinoma cell lines by 6-day assay; format: functional, Homo sapiens
Summary of the method: (§2)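 NCI 60-cell-line panel, sulforhodamine B protein stain. Seeding density set per line's growth; 24 h drug-free incubation, then test agent at five 10-fold dilutions up to 10^-4 M for 6 days of exposure. Growth inhibition derived from change in protein-stain optical density; log GI50 reported.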

BT-549 = assay: In vitro antitumor activity against Breast cancer BT-549 cell lines by 6-day assay; format: functional; details: Homo sapiens, BT-549, 144 h; summary of the method: as §2
UACC-62 = assay: In vitro antitumor activity against melanoma UACC-62 cell lines by 6-day assay; format: functional; details: Homo sapiens, UACC-62, 144 h; summary of the method: as §2
SF-295 = assay: In vitro antitumor activity against CNS cancer SF-295 cell lines by 6-day assay; format: functional; details: Homo sapiens, SF-295, 144 h; summary of the method: as §2
SK-MEL-28 = assay: In vitro antitumor activity against melanoma SK-MEL-28 cell lines by 6-day assay; format: functional; details: Homo sapiens, SK-MEL-28, 144 h; summary of the method: as §2
EKVX = assay: In vitro antitumor activity against Non-small cell lung cancer EKVX cell lines by 6-day assay; format: functional; details: Homo sapiens, 144 h; summary of the method: as §2
HCT-15 = assay: In vitro antitumor activity against colon cancer HCT-15 cell lines by 6-day assay; format: functional; details: Homo sapiens, HCT-15, 144 h; summary of the method: as §2
M14 = assay: In vitro antitumor activity against melanoma M14 cell lines by 6-day assay; format: functional; details: Homo sapiens, M14, 144 h; summary of the method: as §2
K562 = assay: In vitro antitumor activity against Leukemia K-562 cell lines by 6-day assay; format: functional; details: Homo sapiens, K562, 144 h; summary of the method: as §2
SF-268 = assay: In vitro antitumor activity against CNS cancer SF-268 cell lines by 6-day assay; format: functional; details: Homo sapiens, SF-268, 144 h; summary of the method: as §2
A549 = assay: In vitro antitumor activity against Non-small cell lung cancer A549/ATCC cell lines by 6-day assay; format: functional; details: Homo sapiens, A549, 144 h; summary of the method: as §2
SNB-75 = assay: In vitro antitumor activity against CNS cancer SNB-75 cell lines by 6-day assay; format: functional; details: Homo sapiens, SNB-75, 144 h; summary of the method: as §2
RXF 393 = assay: In vitro antitumor activity against Renal cancer RXF393 cell lines by 6-day assay; format: functional; details: Homo sapiens, RXF 393, 144 h; summary of the method: as §2
SW-620 = assay: In vitro antitumor activity against colon cancer SW-620 cell lines by 6-day assay; format: functional; details: Homo sapiens, SW-620, 144 h; summary of the method: as §2
786-0 = assay: In vitro antitumor activity against Renal cancer 786-0 cell lines by 6-day assay; format: functional; details: Homo sapiens, 786-0, 144 h; summary of the method: as §2
NCI-H322M = assay: In vitro antitumor activity against Non-small cell lung cancer NCI-H322M cell lines by 6-day assay; format: functional; details: Homo sapiens, 144 h; summary of the method: as §2
MDA-MB-435 = assay: In vitro antitumor activity against Breast cancer MDA-MB-435 cell lines by 6-day assay; format: functional; details: Homo sapiens, MDA-MB-435, 144 h; summary of the method: as §2
ACHN = assay: In vitro antitumor activity against Renal cancer ACHN cell lines by 6-day assay; format: functional; details: Homo sapiens, 144 h; summary of the method: as §2
SNB-19 = assay: In vitro antitumor activity against CNS cancer SNB-19 cell lines by 6-day assay; format: functional; details: Homo sapiens, SNB-19, 144 h; summary of the method: as §2
SK-OV-3 = assay: In vitro antitumor activity against Ovarian cancer SK-OV-3 cell lines by 6-day assay; format: functional; details: Homo sapiens, SK-OV-3, 144 h; summary of the method: as §2
IGROV-1 = assay: In vitro antitumor activity against Ovarian cancer IGROV1 cell lines by 6-day assay; format: functional; details: Homo sapiens, IGROV-1, 144 h; summary of the method: as §2
SK-MEL-5 = assay: In vitro antitumor activity against melanoma SK-MEL-5 cell lines by 6-day assay; format: functional; details: Homo sapiens, SK-MEL-5, 144 h; summary of the method: as §2
COLO 205 = assay: In vitro antitumor activity against colon cancer COLO 205 cell lines by 6-day assay; format: functional; details: Homo sapiens, COLO 205, 144 h; summary of the method: as §2
HOP-92 = assay: In vitro antitumor activity against Non-small cell lung cancer HOP92 cell lines by 6-day assay; format: functional; details: Homo sapiens, HOP-92, 144 h; summary of the method: as §2
NCI-H23 = assay: In vitro antitumor activity against Non-small cell lung cancer NCI-H23 cell lines by 6-day assay; format: functional; details: Homo sapiens, NCI-H23, 144 h; summary of the method: as §2
HT-29 = assay: In vitro antitumor activity against colon cancer HT-29 cell lines by 6-day assay; format: functional; details: Homo sapiens, HT-29, 144 h; summary of the method: as §2
SR = assay: In vitro antitumor activity against Leukemia SR cell lines by 6-day assay; format: functional; details: Homo sapiens, 144 h; summary of the method: as §2
KM12 = assay: In vitro antitumor activity against colon cancer KM12 cell lines by 6-day assay; format: functional; details: Homo sapiens, KM12, 144 h; summary of the method: as §2
CCRF-CEM = assay: In vitro antitumor activity against Leukemia CCRF-CEM cell lines by 6-day assay; format: functional; details: Homo sapiens, 144 h; summary of the method: as §2
MDA-N = assay: In vitro antitumor activity against Breast cancer MDA-N cell lines by 6-day assay; format: functional; details: Homo sapiens, 144 h; summary of the method: as §2
HL-60 = assay: In vitro antitumor activity against Leukemia HL-60(TB) cell lines by 6-day assay; format: functional; details: Homo sapiens, HL-60, 144 h
Summary of the method: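 NCI 60-line panel screen using a sulforhodamine B protein-stain read-out. Seeding density is set by each line's growth. After a 24-h drug-free period, compound is added at five 10-fold dilutions up to 10^-4 M. Exposure lasts 6 days, and growth inhibition (GI50) is taken from the change in stain optical density.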

U-251 = assay: In vitro antitumor activity against CNS cancer U251 cell lines by 6-day assay; format: functional; details: Homo sapiens, U-251, 144 h; summary of the method: as §2
UACC-257 = assay: In vitro antitumor activity against melanoma UACC-257 cell lines by 6-day assay; format: functional; details: Homo sapiens, UACC-257, 144 h; summary of the method: as §2
TK-10 = assay: In vitro antitumor activity against Renal cancer TK-10 cell lines by 6-day assay; format: functional; details: Homo sapiens, TK-10, 144 h; summary of the method: as §2
HCC 2998 = assay: In vitro antitumor activity against colon cancer HCC2998 cell lines by 6-day assay; format: functional; details: Homo sapiens, HCC 2998, 144 h; summary of the method: as §2
DU-145 = assay: In vitro antitumor activity against Prostate cancer DU145 cell lines by 6-day assay; format: functional; details: Homo sapiens, DU-145, 144 h; summary of the method: as §2
OVCAR-8 = assay: In vitro antitumor activity against Ovarian cancer OVCAR-8 cell lines by 6-day assay; format: functional; details: Homo sapiens, OVCAR-8, 144 h; summary of the method: as §2
A498 = assay: In vitro antitumor activity against Renal cancer A498 cell lines by 6-day assay; format: functional; details: Homo sapiens, A498, 144 h; summary of the method: as §2
OVCAR-5 = assay: In vitro antitumor activity against Ovarian cancer OVCAR-5 cell lines by 6-day assay; format: functional; details: Homo sapiens, OVCAR-5, 144 h; summary of the method: as §2
CAKI-1 = assay: In vitro antitumor activity against Renal cancer CAKI-1 cell lines by 6-day assay; format: functional; details: Homo sapiens, CAKI-1, 144 h; summary of the method: as §2
MOLT-4 = assay: In vitro antitumor activity against Leukemia MOLT-4 cell lines by 6-day assay; format: functional; details: Homo sapiens, MOLT-4, 144 h; summary of the method: as §2
SN12C = assay: In vitro antitumor activity against Renal cancer SN12C cell lines by 6-day assay; format: functional; details: Homo sapiens, 144 h; summary of the method: as §2
RPMI-8226 = assay: In vitro antitumor activity against Leukemia RPMI-8226 cell lines by 6-day assay; format: functional; details: Homo sapiens, RPMI-8226, 144 h; summary of the method: as §2
UO-31 = assay: In vitro antitumor activity against Renal cancer UO-31 cell lines by 6-day assay; format: functional; details: Homo sapiens, UO-31, 144 h; summary of the method: as §2
HCT-116 = assay: In vitro antitumor activity against colon cancer HCT116 cell lines by 6-day assay; format: functional; details: Homo sapiens, HCT-116, 144 h; summary of the method: as §2

## O=C(CCl)Nc1ccc(-c2nc3ccccc3s2)cc1I
MDA-MB-468
  IC50: > 0.01 µM
MCF7
  IC50: > 0.01 µM

## CC(=O)N(C(C)=O)c1ccc(-c2nc3ccccc3s2)cc1C
MDA-MB-468
  IC50: > 10 µM
MCF7
  IC50: > 10 µM

## O=C(CCl)Nc1ccc(-c2nc3ccccc3o2)cc1
MDA-MB-468
  IC50: > 1 µM
MCF7
  IC50: > 1 µM

## Nc1ccc(-c2nc3ccccc3s2)cc1Cl
NCI [1]
  Mean log GI50: -4.75 M
NCI [2]
  Mean log GI50: -5.26 M
MDA-MB-468
  IC50: < 0.001 µM
MCF7
  IC50: < 0.001 µM

## Nc1ccc(-c2nc3ccccc3s2)cc1Br
NCI [1]
  Mean log GI50: -4.67 M
BT-549
  GI50: 57.5 µM
UACC-62
  GI50: < 0.01 µM
NCI [2]
  Mean log GI50: -5.01 M
SF-295
  GI50: 42.7 µM
SK-MEL-28
  GI50: > 100 µM
EKVX
  GI50: 81.3 µM
HCT-15
  GI50: 31.6 µM
M14
  GI50: 64.6 µM
K562
  GI50: > 100 µM
SF-268
  GI50: 34.7 µM
A549
  GI50: > 100 µM
MDA-MB-468
  IC50: < 0.001 µM
SNB-75
  GI50: > 100 µM
RXF 393
  GI50: 40.7 µM
SW-620
  GI50: 45.7 µM
786-0
  GI50: 66.1 µM
NCI-H322M
  GI50: > 100 µM
MDA-MB-435
  GI50: 97.7 µM
MCF7
  IC50: < 0.001 µM
ACHN
  GI50: 44.7 µM
SNB-19
  GI50: 47.9 µM
SK-OV-3
  GI50: 58.9 µM
IGROV-1
  GI50: < 0.01 µM
SK-MEL-5
  GI50: 15.8 µM
COLO 205
  GI50: < 0.01 µM
HOP-92
  GI50: 40.7 µM
NCI-H23
  GI50: 28.8 µM
HT-29
  GI50: 24.5 µM
SR
  GI50: 47.9 µM
KM12
  GI50: 69.2 µM
CCRF-CEM
  GI50: 40.7 µM
MDA-N
  GI50: > 100 µM
HL-60
  GI50: 9.55 µM
U-251
  GI50: 37.2 µM
UACC-257
  GI50: < 0.01 µM
TK-10
  GI50: < 0.01 µM
HCC 2998
  GI50: < 0.01 µM
DU-145
  GI50: > 100 µM
OVCAR-8
  GI50: 43.7 µM
A498
  GI50: 0.191 µM
OVCAR-5
  GI50: < 0.01 µM
CAKI-1
  GI50: > 100 µM
MOLT-4
  GI50: 46.8 µM
SN12C
  GI50: > 100 µM
RPMI-8226
  GI50: > 100 µM
UO-31
  GI50: 32.4 µM
HCT-116
  GI50: < 0.01 µM

## c1ccc2sc(-c3ccc4[nH]ncc4c3)nc2c1
MDA-MB-468
  IC50: > 10 µM
MCF7
  IC50: > 10 µM

## CC(=O)Nc1ccc(-c2nc3ccccc3s2)cc1Br
NCI [1]
  Mean log GI50: -4.52 M
MDA-MB-468
  IC50: > 0.1 µM
MCF7
  IC50: > 0.01 µM

## CC(=O)N(C(C)=O)c1ccc(-c2nc3ccccc3s2)cc1Cl
MDA-MB-468
  IC50: > 1 µM
MCF7
  IC50: > 10 µM

## O=C(Nc1ccc(-c2nc3ccccc3s2)cc1)c1ccccc1
MDA-MB-468
  IC50: > 1 µM
MCF7
  IC50: > 1 µM

## Nc1ccc(-c2nc3ccccc3[nH]2)cc1
MDA-MB-468
  IC50: > 1 µM
MCF7
  IC50: > 10 µM

## O=C(Nc1ccc(-c2nc3ccccc3s2)cc1)C(F)(F)F
MDA-MB-468
  IC50: > 0.1 µM
MCF7
  IC50: > 0.01 µM

## C/C(S)=N/c1ccc(-c2nc3ccccc3s2)cc1
MDA-MB-468
  IC50: > 0.1 µM
MCF7
  IC50: > 0.1 µM

## CC(=O)Nc1ccc(-c2nc3ccccc3o2)cc1
NCI [1]
  Mean log GI50: -4.27 M
MDA-MB-468
  IC50: > 10 µM
MCF7
  IC50: > 10 µM

From ChEMBL document CHEMBL1132564, “Antitumor benzothiazoles. 7. Synthesis of 2-(4-acylaminophenyl)benzothiazoles and investigations into the role of acetylation in the antitumor activities of the parent amines” (J Med Chem, 1999)
